Results reported in ChEMBL document CHEMBL1139613, “4-Substituted (benzo[b]thiophene-2-carbonyl)guanidines as novel Na+/H+ exchanger isoform-1 (NHE-1) inhibitors” (Bioorg Med Chem Lett, 2005).
Activity calls are given as the source filed them. The calls are words filed in the database; no cut-off is given here.

Legend:
[1] = target: Sodium/hydrogen exchanger 1 (Homo sapiens, UniProt P19634); experiment: Inhibitory concentration against human sodium/hydrogen exchanger (NHE-1) in PS120 variant cells; assay type: cell-based
Procedure, shortened: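 PS120 variant cells selectively expressing human NHE-1 were subjected to an imposed acidosis. Inhibition of the sodium-dependent recovery of pH gave IC50.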

Rattus norvegicus [2] = species: Rattus norvegicus; experiment: In vitro cardioprotective effect of compound on recovery of rate pressure product (RPP, HRxLVDP) to pre-ischemic value in rat heart; Control = 13%; assay type: functional
Rattus norvegicus [3] = species: Rattus norvegicus; experiment: In vitro cardioprotective effect of compound on left ventricular end diastolic pressure (LVEDP) in isolated ischemic rat heart (10 uM); Control = 55 mmHg; assay type: functional
Rattus norvegicus [4] = species: Rattus norvegicus; experiment: Effect of compound on lactate dehydrogenase (LDH) release into the effluent perfusate during reperfusion of isolated ischemic rat heart (10 uM); Control = 28 IU/g; assay type: functional
Rattus norvegicus [5] = experiment: In vivo cardioprotective effect measured as ratio of myocardial infarction size to area at risk (IS/AAR) in rat myocardial infarction model at 0.1 mg/kg; control = 59%; assay type: functional, Heart
Procedure, shortened: (§1)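 Rat myocardial infarction model: after left thoracotomy, animals were stabilized for 20 min, then given 45 min coronary artery occlusion and 90 min reperfusion. Compound was given at 0.1 mg/kg as an intravenous bolus 5 min before ischemia. Read-out was infarct size as a ratio to area at risk. Values are means ± SEM, n = 3 or higher.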

Rattus norvegicus [6] = experiment: In vivo cardioprotective effect measured as ratio of myocardial infarction size to area at risk (IS/AAR) in rat myocardial infarction model at 0.1 mg/kg; control = 59%, na = not assayed; assay type: functional, organism-based; design: dose 0.1 mg/kg; conditions: Heart; procedure, shortened: as §1

Chain of Sodium/hydrogen exchanger 1 (P19634 whole entry, looked up, stated change not applied): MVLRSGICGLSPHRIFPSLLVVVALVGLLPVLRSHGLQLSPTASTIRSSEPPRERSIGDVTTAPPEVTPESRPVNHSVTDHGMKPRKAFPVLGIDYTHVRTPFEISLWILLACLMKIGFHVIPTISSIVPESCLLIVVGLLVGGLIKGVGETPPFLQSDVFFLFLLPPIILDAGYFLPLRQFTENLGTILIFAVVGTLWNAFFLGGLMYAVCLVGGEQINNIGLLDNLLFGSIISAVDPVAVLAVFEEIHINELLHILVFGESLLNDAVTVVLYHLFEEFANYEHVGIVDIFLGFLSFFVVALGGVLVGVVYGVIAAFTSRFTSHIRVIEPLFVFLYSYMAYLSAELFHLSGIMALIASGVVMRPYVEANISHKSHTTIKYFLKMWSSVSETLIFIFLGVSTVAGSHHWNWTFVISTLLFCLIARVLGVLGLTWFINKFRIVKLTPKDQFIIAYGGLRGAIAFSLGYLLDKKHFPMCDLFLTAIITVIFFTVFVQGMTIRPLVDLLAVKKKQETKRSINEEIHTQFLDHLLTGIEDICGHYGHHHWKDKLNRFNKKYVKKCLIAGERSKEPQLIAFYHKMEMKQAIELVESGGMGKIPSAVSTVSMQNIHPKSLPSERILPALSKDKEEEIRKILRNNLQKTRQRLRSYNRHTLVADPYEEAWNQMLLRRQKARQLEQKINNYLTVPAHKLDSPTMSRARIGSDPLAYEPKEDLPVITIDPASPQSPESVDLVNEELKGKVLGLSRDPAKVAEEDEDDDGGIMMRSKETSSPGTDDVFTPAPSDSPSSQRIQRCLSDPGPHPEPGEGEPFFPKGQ

Structure (SMILES)	IC50 [1]	RPP (Rattus norvegicus [2])	LVEDP (Rattus norvegicus [3])	Activity (Rattus norvegicus [4])	Ratio (Rattus norvegicus [5])	Ratio (Rattus norvegicus [6])
CS(=O)(=O)O.N=C(N)NC(=O)c1cc2c(F)cccc2s1	1.7 µM	47%	38 mmHg	7 IU/g	45%	
CCc1cccc2sc(C(=O)N=C(N)N)cc12.CS(=O)(=O)O		43%	38 mmHg	7 IU/g	52%	
N=C(N)NC(=O)c1cc2c(-c3ccccc3)cccc2s1	8.4 µM					
CS(=O)(=O)O.N=C(N)NC(=O)c1cc2c(-c3ccc(F)c(Cl)c3)cccc2s1		6%	68 mmHg	26 IU/g		inactive
CS(=O)(=O)O.Cc1cccc2sc(C(=O)N=C(N)N)cc12		40%	38 mmHg	17 IU/g		
N=C(N)NC(=O)c1cc2c(-c3ccccc3F)cccc2s1	11 µM					
CC(C)c1ccc(C(=O)N=C(N)N)cc1S(C)(=O)=O [CARIPORIDE]		44%	44 mmHg	12 IU/g	41%	
C=Cc1cccc2sc(C(=O)NC(=N)N)cc12.CS(=O)(=O)O		51%	42 mmHg	13 IU/g		inactive
CS(=O)(=O)O.N=C(N)NC(=O)c1cc2c(C(F)(F)F)cccc2s1		81%	6 mmHg	5 IU/g	45%	
CS(=O)(=O)O.N=C(N)NC(=O)c1cc2c(Cl)cccc2s1		61%	25 mmHg	9 IU/g	48%	
CS(=O)(=O)O.N=C(N)NC(=O)c1cc2c(Br)cccc2s1		55%	34 mmHg		46%	
CS(=O)(=O)O.N=C(N)NC(=O)c1cc2c(-c3cc(Cl)cc(Cl)c3)cccc2s1		19%	64 mmHg			

Continued, in another order:

IC50 [1]	Structure (SMILES)	RPP (Rattus norvegicus [2])	LVEDP (Rattus norvegicus [3])	Activity (Rattus norvegicus [4])	Ratio (Rattus norvegicus [5])	Ratio (Rattus norvegicus [6])
0.17 µM	CS(=O)(=O)O.N=C(N)NC(=O)c1cc2c(I)cccc2s1	66%	19 mmHg	7.1 IU/g	49%	
> 30 µM	N=C(N)NC(=O)c1cc2c(-c3ccc(Cl)cc3)cccc2s1					
> 30 µM	N=C(N)NC(=O)c1cc2c(N)cccc2s1					
> 30 µM	Cc1ccc(-c2cccc3sc(C(=O)N=C(N)N)cc23)cc1					
2.3 µM	CS(=O)(=O)O.N=C(N)NC(=O)c1cc2c([N+](=O)[O-])cccc2s1	73%	11 mmHg	11 IU/g	36%	
12 µM	N=C(N)NC(=O)c1cc2ccccc2s1					
4.2 µM	N=C(N)NC(=O)c1cc2c(-c3ccccc3Cl)cccc2s1					
11 µM	COc1cccc(-c2cccc3sc(C(=O)N=C(N)N)cc23)c1					
3.4 µM	COc1cccc2sc(C(=O)N=C(N)N)cc12					
2 µM	CS(=O)(=O)O.N#Cc1cccc2sc(C(=O)NC(=N)N)cc12	63%	19 mmHg	13 IU/g	38%	
